IC50 data for eleven compounds are collected here from ChEMBL document CHEMBL1135419, “Molecular docking and high-throughput screening for novel inhibitors of protein tyrosine phosphatase-1B” (J Med Chem, 2002).

In the test the target is T1, Tyrosine-protein phosphatase non-receptor type 1 (Homo sapiens, UniProt P18031).
T1 sequence (P18031 whole entry): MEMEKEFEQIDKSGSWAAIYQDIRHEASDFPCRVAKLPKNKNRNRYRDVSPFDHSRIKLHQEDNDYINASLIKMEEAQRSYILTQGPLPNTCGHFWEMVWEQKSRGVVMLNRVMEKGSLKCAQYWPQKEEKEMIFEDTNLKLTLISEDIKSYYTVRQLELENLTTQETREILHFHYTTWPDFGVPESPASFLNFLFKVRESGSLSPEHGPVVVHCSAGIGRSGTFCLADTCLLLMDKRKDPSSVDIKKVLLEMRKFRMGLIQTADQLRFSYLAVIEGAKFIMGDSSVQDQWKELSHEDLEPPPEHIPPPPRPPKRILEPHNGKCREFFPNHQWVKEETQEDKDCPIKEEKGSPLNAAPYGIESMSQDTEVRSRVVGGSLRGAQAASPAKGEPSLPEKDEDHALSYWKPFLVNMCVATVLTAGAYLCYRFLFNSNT
The test is described as follows: Inhibition of human Protein-tyrosine phosphatase 1B (PTP1B) dephosphorylation of insulin receptor peptide. In short, it runs like this:
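Human recombinant PTP1B (residues 1-322) with 50 µM phosphopeptide substrate, room temperature, stopped with malachite green reagent, absorbance read at 620 nm. Docking-set assay: 1 nM enzyme in 25 mM HEPES pH 7.4, 125 mM NaCl, 1 mM EDTA, 10% glycerol, 10 mM DTT, no albumin, 10 min, DMSO below 10%, triplicates. HTS assay: 0.9 nM enzyme, pH 7.0, 0.03% BSA, 60 min.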
As usually defined, the IC50 is the concentration needed to halve the response being measured. With `O=C(O)c1ccc(/C=C2/SC(=S)N(Cc3ccccc3)C2=O)cc1`, the midpoint of inhibition, the IC50, lay at 21.6 µM.
Compound `O=C(O)c1ccc(N2C(=O)/C(=C\C=C\c3ccccc3)SC2=S)cc1` yielded an IC50 of 4.4 µM.
Then `CC1=NN(c2cccc(Cl)c2)C(=O)/C1=C\c1ccc(-c2ccc(C(=O)O)c(Cl)c2)o1`, with 19.3 µM.
Then `O=C(O)c1ccc(-c2ccc(/C=C3/S/C(=N\c4ccccc4)N(c4ccccc4)C3=O)o2)cc1O`, with 9 µM; and `O=C1NC(=O)C(=Cc2ccc(Sc3nc4ccc([N+](=O)[O-])cc4s3)c([N+](=O)[O-])c2)C(=O)N1`, with 4.1 µM; and `CSc1[nH]nc(NC(=O)c2ccc(Cl)c(Cl)c2)c1S(=O)(=O)c1ccc(Cl)cc1`, with 63.9 µM.
Then `CCOc1cc(/C=C2/N=C(c3ccc4c(c3)OCO4)OC2=O)cc(Cl)c1OC(C)=O`, with 35 µM; and `O=C(Nc1ccc(O)cc1)/C(=C/c1c[nH]c2ccccc12)NC(=O)c1ccccc1`, with 21.5 µM; and `Oc1cccc(-c2nc(-c3ccc(-c4ccccc4)cc3)c(-c3ccc(-c4ccccc4)cc3)[nH]2)c1`, with 8.6 µM.
On to `COC(=O)c1ccc2nc(NC(=O)COC(=O)c3ccc(Br)o3)sc2c1`, for which the IC50 was determined as 34.4 µM.
The figure for `O=C(Nc1ccccc1)Nc1cc(-c2ccc(Cl)cc2)nn1-c1ccccc1` is 12 µM.
